Reference: ChEMBL document CHEMBL4622938, “Discovery of phenanthridine analogues as novel chemical probes disrupting the binding of DNA to ΔFosB homodimers and ΔFosB/JunD heterodimers” (Bioorg Med Chem Lett, 2020)

What was measured:
[1] = target: T1, Protein FosB (Homo sapiens) (UniProt P53539); test: (§1) Inhibition of recombinant Hi6-tagged deltaFOSB (unknown origin) expressed in insect cells interaction with TAMRA labeled 5'-GTCGGTGACTCAAAACA-3' AP1 oligonucleotide measured after 15 mins by fluorescence polarization assay
T1 sequence (whole entry): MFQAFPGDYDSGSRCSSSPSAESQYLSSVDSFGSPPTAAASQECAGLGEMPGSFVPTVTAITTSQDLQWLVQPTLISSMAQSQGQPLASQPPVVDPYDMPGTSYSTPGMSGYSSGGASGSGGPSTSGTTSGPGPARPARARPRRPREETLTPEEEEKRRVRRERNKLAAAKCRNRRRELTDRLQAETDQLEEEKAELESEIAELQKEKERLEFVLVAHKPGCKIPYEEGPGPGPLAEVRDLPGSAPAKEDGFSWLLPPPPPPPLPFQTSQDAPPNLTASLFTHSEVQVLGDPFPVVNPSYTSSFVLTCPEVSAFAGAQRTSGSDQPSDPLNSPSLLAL
In short: (§2)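 ΔFosB homodimer, 320 nM (as monomers). Compound serially diluted, 10 concentrations over 0–200 μM in quadruplicate. Compound premixed 5 min with 25 nM TAMRA-cdk5 AP-1 19-mer duplex in 20 mM HEPES pH 7.5, 50 mM NaCl, then protein added for 15 min. FP read at ex 530/540, em 590 nm. Compound-plus-oligo wells without protein serve as the interference control. Four-parameter fit; IC50 is mean ± SD of two independent days.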

[2] = target: T2, Protein FosB (Homo sapiens, UniProt P53539); test: as §1; in short: as §2
T2 sequence (P53539 whole entry): T1 sequence (whole entry)

[3] = target: Protein fosB/Transcription factor jun-D (Homo sapiens) (UniProt P53539+P17535); test: (§3) Inhibition of recombinant Hi6-tagged deltaFOSB (unknown origin)/His6-tagged JUND (unknown origin) expressed in insect cells interaction with TAMRA labeled 5'-GTCGGTGACTCAAAACA-3' AP1 oligonucleotide measured after 15 mins by fluorescence polarization assay
In short: (§4)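 ΔFosB/JunD heterodimer, 280 nM (as monomers). Compound serially diluted, 10 concentrations over 0–200 μM in quadruplicate. Compound premixed 5 min with 25 nM TAMRA-cdk5 AP-1 19-mer duplex in 20 mM HEPES pH 7.5, 150 mM NaCl, then protein added for 15 min. FP read at ex 530/540, em 590 nm. Wells of compound with oligo and no protein check for DNA interference. IC50 from a four-parameter fit, mean ± SD of two independent days.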

[4] = target: T3, Protein fosB/Transcription factor jun-D (Homo sapiens, UniProt P17535+P53539); test: as §3; in short: as §4
T3 sequence (P53539 whole entry): T1 sequence (whole entry)
T3 sequence (P17535 whole entry): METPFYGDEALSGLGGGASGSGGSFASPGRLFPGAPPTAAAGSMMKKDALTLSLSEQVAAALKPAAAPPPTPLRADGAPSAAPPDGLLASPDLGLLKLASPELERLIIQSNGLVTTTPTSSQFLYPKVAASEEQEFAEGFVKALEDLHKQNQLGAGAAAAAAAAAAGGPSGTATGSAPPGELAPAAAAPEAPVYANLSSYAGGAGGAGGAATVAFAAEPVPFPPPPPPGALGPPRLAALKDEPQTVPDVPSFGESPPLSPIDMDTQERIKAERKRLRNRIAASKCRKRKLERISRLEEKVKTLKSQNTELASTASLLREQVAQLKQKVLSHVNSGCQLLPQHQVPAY

[5] = target: T4, Protein fosB/Transcription factor jun-D (Homo sapiens, UniProt P53539+P17535); test: as §3; in short: as §4
T4 sequence (P53539 whole entry): T1 sequence (whole entry)
T4 sequence (P17535 whole entry): T3 sequence (P17535 whole entry)

| Compound | inhibition [1] | IC50 ([2]; read-out: IC50) [µM] | inhibition [3] | IC50 [4] [µM] | IC50 [2] | IC50 [5] |
| --- | --- | --- | --- | --- | --- | --- |
| COc1cc(OC)c2c(C3CCNCC3)nc3c(OC)cccc3c2c1 | Dose-dependent effect | 58 | Dose-dependent effect | 55.7 |  |  |
| CCc1nc2c(OC)cccc2c2cc(OC)cc(OC)c12 |  |  |  |  | Not Active | Not Active |
| CNC(=O)C1Nc2c(OC)cccc2C2C=CCC12 (configuration not stated) |  | > 100 |  | > 100 |  |  |
| Cc1cccc2c1NC(C(=O)O)C1CC=CC21 (configuration not stated) |  |  |  |  | Not Active | Not Active |
| COc1cccc2c1N(C(C)=O)C(C(=O)O)C1CC=CC21 (configuration not stated) |  | > 100 |  | > 100 |  |  |
| Cc1cccc2c3c(c(C(=O)O)nc12)CCC3 |  | > 100 |  | > 100 |  |  |
| COc1cccc2c1NC(CO)C1CC=CC21 (configuration not stated) |  | > 100 |  | > 100 |  |  |
| COc1cccc2c1NC(C(=O)Nc1ccccc1)C1CC=CC21 (configuration not stated) |  | > 100 |  | > 100 |  |  |
| COc1cc(OC)c2c(C3CCN(C(=O)OC(C)(C)C)CC3)nc3c(OC)cccc3c2c1 |  | > 100 |  | > 100 |  |  |
| COc1cccc2c1NC(C(=O)O)C1CC=CC21 (configuration not stated) |  | 28.9 |  | 13.1 |  |  |
| COc1cccc2c1NC(C(=O)O)C1CCCC21 (configuration not stated) |  | > 100 |  | > 100 |  |  |
| COc1cc(OC)c2c(C3CCN(C(C)=O)CC3)nc3c(OC)cccc3c2c1 |  | > 100 |  | > 100 |  |  |
| CCOC(=O)C1Nc2c(OC)cccc2C2C=CCC12 (configuration not stated) |  | > 100 |  | > 100 |  |  |
| CCOC(=O)c1nc2c(C)cccc2c2c1CCC2 |  | > 100 |  | > 100 |  |  |
| COc1cc(OC)c2c(C(=O)O)nc3c(OC)cccc3c2c1 |  | > 100 |  | > 100 |  |  |
